Results reported in PMC3481556 (Journal of Natural Products, 2012).

Columns and labels:
[1] = system: liver-stage Plasmodium berghei; assay: Liver-stage P. berghei assay; assay type: cell-based, Plasmodium berghei ANKA
How it was run: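 Luciferase-expressing P. berghei ANKA sporozoites came from dissected infected Anopheles stephensi mosquitoes. 4000 sporozoites infected 15 000 HepG2 cells per well with test compound in triplicate, 0 to 50 μg/mL, final DMSO 1%. After 2 days at 37 °C, relative parasite load was read by Bright-Glo luminescence. Standard inhibition dose–response fit gave IC50, mean of two independent experiments.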

Bacillus subtilis 3610 = assay: Antibiotic assay; assay type: cell-based; settings: concentrations as high as 50 μg/mL
[2] = system: HepG2 human hepatoma cells; assay: Cytotoxic assay, HepG2 cell viability; assay type: cell-based; settings: concentrations as high as 50 μg/mL
How it was run: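 HepG2 cells kept in DMEM with 10% FBS and 1% antibiotic–antimycotic at 37 °C, 5% CO2. Test compound in DMSO added in triplicate to 15 000 cells per well, 0 to 50 μg/mL, final DMSO 1%. Incubated 2 days at 37 °C, then viability read by CellTiter-Glo luminescence. Standard inhibition dose–response fit gave IC50, averaged from two independent experiments.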

blood stage = assay: Blood stage assays; assay type: cell-based; settings: Plasmodium berghei, read-out: IC50 in blood stage assays

Structure (SMILES)	activity against liver-stage Plasmodium berghei (in words) [1]	activity against B. subtilis (in words) (Bacillus subtilis 3610)	cytotoxicity against HepG2 cells (in words) [2]	IC50 (blood stage) [nM]
COc1cccc2c1C(=O)c1ccc3cc(C)cc(O)c3c1C2=O [Compound 5, X-14881 E]	showed antibiotic activity	showed antibiotic activity	moderate cytotoxicity	–
O=C1C(O)=C([C@H]2CC[C@H](c3ccc(Cl)cc3)CC2)C(=O)c2ccccc21 [Atovaquone]	–	–	–	0.3
COc1cccc2c1C(=O)c1ccc3c(c1C2=O)C(=O)C[C@](C)(O)C3 [Compound 4, 6-deoxy-8-O-methylrabelomycin]	showed antibiotic activity	showed antibiotic activity	–	–
